Substitutions are numbered along the chain they refer to. “And” between values parts separate entries of the source, which are not always exact repeats. Equal values may be shown once.
Columns and labels:
Assay in all cases: Cell-based UBIAD1 functional assay
wild-type UBIAD1 = biological target: T1, wild-type UBIAD1 (Homo sapiens, UniProt Q9Y5Z9)
T1 sequence (Q9Y5Z9 1-338): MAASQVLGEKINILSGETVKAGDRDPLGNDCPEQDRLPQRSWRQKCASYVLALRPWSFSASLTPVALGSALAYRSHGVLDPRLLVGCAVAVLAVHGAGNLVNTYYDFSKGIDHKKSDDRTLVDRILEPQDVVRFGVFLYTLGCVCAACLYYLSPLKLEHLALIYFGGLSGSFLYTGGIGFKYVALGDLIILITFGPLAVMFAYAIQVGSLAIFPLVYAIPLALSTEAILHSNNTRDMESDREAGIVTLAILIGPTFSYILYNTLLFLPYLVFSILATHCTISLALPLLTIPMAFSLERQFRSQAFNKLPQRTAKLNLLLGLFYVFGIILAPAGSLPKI
How it was run: (§1)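 Wild-type or mutant human UBIAD1 in pCI-neo was transiently transfected into Ubiad1-knockout FIXgla-PC/HEK293 cells (DMEM/F12, 10% FBS). […] After 24 h, carboxylated FIXgla-PC in the medium was measured by ELISA. Activity was normalized to wild type (100%), and EC50 came from a curve fit. Mean ± SD, n=3 independent experiments.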

UBIAD1 C147S = biological target: T2, UBIAD1 C147S (Homo sapiens, UniProt Q9Y5Z9); conditions: 1 μM vitamin K3
T2 sequence (Q9Y5Z9 2-338): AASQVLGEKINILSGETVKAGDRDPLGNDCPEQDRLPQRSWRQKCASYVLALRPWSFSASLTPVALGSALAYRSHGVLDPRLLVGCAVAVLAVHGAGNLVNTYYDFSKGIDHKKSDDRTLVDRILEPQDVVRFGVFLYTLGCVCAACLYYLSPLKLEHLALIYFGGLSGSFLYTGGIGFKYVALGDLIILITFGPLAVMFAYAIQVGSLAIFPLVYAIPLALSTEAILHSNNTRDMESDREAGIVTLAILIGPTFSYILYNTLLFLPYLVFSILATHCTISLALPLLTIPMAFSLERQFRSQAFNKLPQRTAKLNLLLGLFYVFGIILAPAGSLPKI
How it was run: as §1

UBIAD1 G177E = biological target: T3, UBIAD1 G177E (Homo sapiens, UniProt Q9Y5Z9, G177E)
T3 sequence (Q9Y5Z9 1-338 G177E): T1 sequence (Q9Y5Z9 1-338) with G177E
How it was run: as §1

UBIAD1 G177R = biological target: T4, UBIAD1 G177R (Homo sapiens, UniProt Q9Y5Z9, G177R)
T4 sequence (Q9Y5Z9 1-338 G177R): T1 sequence (Q9Y5Z9 1-338) with G177R
How it was run: as §1

UBIAD1 D236A = biological target: T5, UBIAD1 D236A (Homo sapiens, UniProt Q9Y5Z9, D236A)
T5 sequence (Q9Y5Z9 1-338 D236A): T1 sequence (Q9Y5Z9 1-338) with D236A
How it was run: as §1

UBIAD1 D240A = biological target: T6, UBIAD1 D240A (Homo sapiens, UniProt Q9Y5Z9, D240A)
T6 sequence (Q9Y5Z9 1-338 D240A): T1 sequence (Q9Y5Z9 1-338) with D240A
How it was run: as §1

UBIAD1 D240N = biological target: T7, UBIAD1 D240N (Homo sapiens, UniProt Q9Y5Z9, D240N)
T7 sequence (Q9Y5Z9 1-338 D240N): T1 sequence (Q9Y5Z9 1-338) with D240N
How it was run: as §1

SMILES: CC1=CC(=O)c2ccccc2C1=O [vitamin K3, menadione]
- EC50 (wild-type UBIAD1): 3.7 ± 0.4 nM
- Vitamin K-dependent carboxylation Activity ± SD (wild-type UBIAD1; WT, 1 μM vitamin K3, WT normalized to 100%): 100 ± 2.4%
- Vitamin K-dependent carboxylation Activity ± SD (UBIAD1 C147S): 100.5 ± 3.7%
- EC50 (UBIAD1 G177E): 3.7 ± 0.5 nM
- Vitamin K-dependent carboxylation Activity ± SD (UBIAD1 G177E; G177E, 1 μM vitamin K3): 117.1 ± 4.5%
- EC50 (UBIAD1 G177R): 3 ± 0.3 nM
- Vitamin K-dependent carboxylation Activity ± SD (UBIAD1 G177R; G177R, 1 μM vitamin K3): 119.8 ± 1.2%
- EC50 (UBIAD1 D236A): 90 ± 17.6 nM
- Vitamin K-dependent carboxylation Activity ± SD (UBIAD1 D236A; D236A, 1 μM vitamin K3): 32% and 32.5 ± 0.9%
- EC50 (UBIAD1 D240A): 64 ± 10.5 nM
- Vitamin K-dependent carboxylation Activity ± SD (UBIAD1 D240A; D240A, 1 μM vitamin K3): 85.6 ± 1.4%
- EC50 (UBIAD1 D240N): 11.2 ± 1.5 nM
- Vitamin K-dependent carboxylation Activity ± SD (UBIAD1 D240N; D240N, 1 μM vitamin K3): 107.8 ± 2.5%

Reference: article PMC9064899 (The FEBS journal, 2021)
